According to ChEMBL document CHEMBL1275443, “Functional diversity among metallo-beta-lactamases: characterization of the CAR-1 enzyme of Erwinia carotovora” (2008):
In brackets after ≈: the same amount, converted by molar mass.

How the values were obtained:
Type in all cases: functional
[1] = tested on: Pectobacterium atrosepticum; assay: Antimicrobial activity against Erwinia carotovora subsp. atroseptica DSM 30184 after 24 hrs by broth microdilution method; conditions: DSM 30184, 24 h
In short: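 CLSI broth microdilution in nutrient broth with an inoculum of 5 x 10^4 CFU/well. MIC was read after 24 h at 28°C under aerobic growth.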

Escherichia coli [2] = assay: Antimicrobial activity against Escherichia coli DH5alpha harboring plasmid pLBII carrying beta-lactamase CAR-1 gene after 24 hrs by broth microdilution method
In short: (§1)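 MIC by CLSI broth microdilution in Mueller-Hinton broth at 37°C. Inoculum was 5 x 10^4 CFU/well, and growth was aerobic.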

Escherichia coli [3] = assay: Antimicrobial activity against Escherichia coli DH5alpha harboring plasmid BC-SK after 24 hrs by broth microdilution method; in short: as §1

Row | Structure (SMILES) | MIC [1] [µg/mL] | MIC (Escherichia coli [2]) [µg/mL] | MIC (Escherichia coli [3]) [µg/mL]
1 | CO/N=C(\C(=O)N[C@@H]1C(=O)N2C(C(=O)[O-])=C(C[N+]3(C)CCCC3)CS[C@H]12)c1csc(N)n1 | 2 (≈ 4.16 µM) | – | –
2 | CC1(C)S[C@@H]2[C@H](NC(=O)[C@H](N)c3ccccc3)C(=O)N2[C@H]1C(=O)O [AMPICILLIN] | 0.25 (≈ 0.715 µM) | 4 (≈ 11.4 µM) | 1 (≈ 2.86 µM)
3 | C[C@H]1[C@H](NC(=O)/C(=N\OC(C)(C)C(=O)O)c2csc(N)n2)C(=O)N1S(=O)(=O)O [AZTREONAM] | 16 (≈ 36.7 µM) | 0.25 (≈ 0.574 µM) | –
4 | CO/N=C(\C(=O)N[C@@H]1C(=O)N2C(C(=O)O)=C(COC(C)=O)CS[C@H]12)c1csc(N)n1 [CEFOTAXIME] | 1 (≈ 2.2 µM) | 16 (≈ 35.1 µM) | 0.06 (≈ 0.132 µM)
5 | CO[C@@]1(NC(=O)Cc2cccs2)C(=O)N2C(C(=O)O)=C(COC(N)=O)CS[C@@H]21 [CEFOXITIN] | 8 (≈ 18.7 µM) | 8 (≈ 18.7 µM) | 4 (≈ 9.36 µM)
6 | CC(C)(O/N=C(\C(=O)N[C@@H]1C(=O)N2C(C(=O)[O-])=C(C[n+]3ccccc3)CS[C@H]12)c1csc(N)n1)C(=O)O [CEFTAZIDIME] | 16 (≈ 29.3 µM) | 1 (≈ 1.83 µM) | 0.5 (≈ 0.915 µM)
7 | CO/N=C(\C(=O)N[C@@H]1C(=O)N2C(C(=O)O)=C(COC(N)=O)CS[C@H]12)c1ccco1 [CEFUROXIME] | 0.5 (≈ 1.18 µM) | 256 (≈ 603 µM) | 4 (≈ 9.43 µM)
8 | CC(=O)OCC1=C(C(=O)O)N2C(=O)[C@@H](NC(=O)Cc3cccs3)[C@H]2SC1 [CEPHALOTHIN] | 1 (≈ 2.52 µM) | 64 (≈ 161 µM) | 16 (≈ 40.4 µM)
9 | C[C@@H](O)[C@H]1C(=O)N2C(C(=O)O)=C(SCCNC=N)C[C@H]12 [IMIPENEM ANHYDROUS] | 0.12 (≈ 0.401 µM) | – | –
10 | C[C@@H](O)[C@H]1C(=O)N2C(C(=O)O)=C(S[C@@H]3CN[C@H](C(=O)N(C)C)C3)[C@H](C)[C@H]12 [MEROPENEM] | 0.25 (≈ 0.652 µM) | 0.06 (≈ 0.156 µM) | 0.03 (≈ 0.0782 µM)
11 | CCN1CCN(C(=O)N[C@@H](C(=O)N[C@@H]2C(=O)N3[C@@H]2SC(C)(C)[C@@H]3C(=O)O)c2ccccc2)C(=O)C1=O [PIPERACILLIN] | 64 (≈ 124 µM) | 2 (≈ 3.86 µM) | 1 (≈ 1.93 µM)
12 | CO[C@@]1(NC(=O)C(C(=O)O)c2ccsc2)C(=O)N2[C@@H](C(=O)O)C(C)(C)S[C@@H]21 (some centres undefined) [TEMOCILLIN] | 64 (≈ 154 µM) | 16 (≈ 38.6 µM) | 16 (≈ 38.6 µM)
13 | CC1(C)S[C@@H]2[C@H](NC(=O)[C@H](C(=O)O)c3ccsc3)C(=O)N2[C@H]1C(=O)O [TICARCILLIN] | 4 (≈ 10.4 µM) | 8 (≈ 20.8 µM) | 4 (≈ 10.4 µM)
